Source: PubChem
m5-HT2A agonist: mouse HTR2A agonism via beta-arrestin recruitment | CHO-K1 mHTR2A beta-arrestin complementation, luminescence; percent of 30 µM serotonin response | activation, % at 7.6 µM | hit rate 0.66% among 360,000 | AID 624169 | P35363;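 active means activation above a run cutoff, the mean activation of all tested compounds plus 3 SD, cut at about 14% in these data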;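 further: 0% = plate median of compound wells and 100% = 30 µM serotonin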
Target sequence (P35363 whole entry, looked up): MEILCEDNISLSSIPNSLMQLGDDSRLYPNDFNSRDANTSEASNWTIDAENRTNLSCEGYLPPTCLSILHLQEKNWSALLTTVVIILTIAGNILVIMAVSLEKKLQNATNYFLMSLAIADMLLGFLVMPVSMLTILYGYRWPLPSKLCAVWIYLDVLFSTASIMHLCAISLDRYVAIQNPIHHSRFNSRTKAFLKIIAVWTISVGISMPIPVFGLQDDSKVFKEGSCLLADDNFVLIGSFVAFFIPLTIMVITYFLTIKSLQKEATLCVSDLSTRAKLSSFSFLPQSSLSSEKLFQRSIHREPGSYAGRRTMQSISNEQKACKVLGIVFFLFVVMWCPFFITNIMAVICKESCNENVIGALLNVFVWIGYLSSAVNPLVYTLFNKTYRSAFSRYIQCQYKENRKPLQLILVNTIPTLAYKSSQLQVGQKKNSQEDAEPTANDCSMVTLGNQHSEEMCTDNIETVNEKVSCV
APJ ag: APJ receptor agonism; CHO-K1 APJ PathHunter beta-arrestin, luminescence; 0% DMSO wells, 100% apelin; activation, % at 20 µM; P35414; hit rate 0.11% among 330,000;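 active means activation more than six SD over the plate average, tested at 20 µM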;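 further: 0% = DMSO alone and 100% = apelin-13 at 10 nM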
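assay system = CHO-K1 APJ beta-arrestin complementation cell line | input = cell density 1000 per well | dosing = compound 20 µM once, DMSO 1% | timing = compound 90 min 25 °C, reagent 1 h | measured by = luminescence from split beta-galactosidase complementation, Galacton Star/Emerald II substrate | read-out basis = APJ agonist activity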
APJ antagonist: antagonists of human APJ apelin receptor; hit rate 0.32% among 330,000; P35414; CHO-K1 APJ beta-arrestin complementation, luminescence; inhibition, % at 20 µM;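 active means inhibition above about 40% at 20 µM, limit read from the data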;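 further: cells challenged with 10 nM apelin-13 agonist together with compound; plate controls were apelin-13 plus DMSO wells for no effect and DMSO wells lacking apelin-13 for full effect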
CCR6 antagonist: CCR6 (human) receptor antagonism | hit rate 0.49% among 340,000 | CHO-K1 CCR6 PathHunter beta-arrestin, luminescence, CCL20-stimulated | AID 493098 | inhibition, % at 20 µM;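 active means compounds whose inhibition of the agonist-driven luminescence signal at 20 µM reaches about 50%, limit read from the data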;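 further: cells stimulated with CCL20 at 14 nM final; plate controls were DMSO with CCL20 for no effect and DMSO without agonist for full effect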
EBI2 antag: antagonists of human EBI2 receptor. inhibition, % at 5 µM. hit rate 0.81% among 360,000. EBI2 beta-arrestin recruitment, luminescence, 7a,25-OHC stimulated. P32249; in the data active means inhibition above about 38%;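 further: enzyme fragment complementation signal reports receptor beta-arrestin coupling in cells; 0% = agonist plus DMSO wells and 100% = wells without agonist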
CXCR6 block: inhibitors of human CXCR6 receptor; CHO-K1 PathHunter CXCR6 beta-arrestin, luminescence; inhibition, % at 20 µM; hit rate 0.36% among 360,000; AID 602244; in the data active means inhibition above about 34%, passing the limit was not always enough;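 further: antagonist mode with CXCL16 agonist at 10 nM final; 0% = 10 nM CXCL16 with DMSO and 100% = unstimulated wells without agonist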
APJ ag conf: confirmation of human APJ apelin receptor agonists; shares compounds with APJ ag; CHO-K1 APJ PathHunter beta-arrestin, luminescence; activation, % at 20 µM; hit rate 10% among 310;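 active means activation above 40%, taking the highest of four retests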;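 further: plate controls were DMSO wells for no effect and apelin-13 at 10 nM for full effect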
APJ antag conf: APJ receptor antagonism confirmation; shares compounds with APJ antagonist; APJ beta-arrestin recruitment, luminescence, antagonist mode; inhibition, % at 20 µM; hit rate 66% among 950; in the data active means inhibition above about 50%
OPRM1 ag: activates human mu opioid receptor in HTR2A counterscreen. shares compounds with m5-HT2A agonist. AID 624380. U2OS OPRM1 beta-arrestin PathHunter, luminescence; DMSO 0%, DAMGO 9.3 µM 100%. hit rate 5.3% among 2,300. activation, % at 9.3 µM;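 active means mean activation above the mean of DMSO-only wells plus 3 SD, cut at about 0.5% in these data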
m5-HT2A ag conf: mouse HTR2A agonism confirmed. shares compounds with m5-HT2A agonist. CHO-K1 PathHunter beta-arrestin recruitment, luminescence; DMSO 0%, 30 µM serotonin 100%. activation, % at 7.6 µM. hit rate 19% among 2,300;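 active means mean activation across triplicates above the hit threshold derived in the original primary screen, cut at about 15% in these data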
Active calls of the source: *; / = no result given. Compounds with a hit are over-represented: about 2.1% of the library has one in this group of screens.

SMILES	m5-HT2A agonist	APJ ag	APJ antagonist	CCR6 antagonist	EBI2 antag	CXCR6 block	APJ ag conf	others
CC1=NOC(=O)/C1=C\c1ccc(-c2cc(Cl)ccc2Cl)o1	7	66*	-7	74*	2	57*	13
N#C/C(=C\c1ccc([N+](=O)[O-])o1)c1nc2ccccc2[nH]1	/	42*	-15	3	/	/	6
COc1ccc2[nH]c3c(=O)n(/N=C/[C@H]4C(C)C=C(C)CC4C)c(=O)[nH]c3c2c1 (stereo partly specified)	-5	24*	-30	-2	-8	-12	28
CC1(OC(=O)C2CCCC2)C(=O)C=C2C=C(c3ccsc3)N(C3CCCC3)C=C2C1=O (stereo unspecified)	4	104*	-77	11	-19	-2	12
COc1ccc(-c2onc(C)c2-c2ccccc2)c(O)c1	0	-6	-9	-2	7	2	/
O=S(=O)(c1ccc2c(c1)OCCO2)N1CCN(c2nc(-c3cccnc3)nc3ccccc23)CC1	/	0	-1	/	/	/	/
N/C(=N\OC(=O)c1ccc(Cl)c([N+](=O)[O-])c1)c1ccccn1	0	17*	-43	-18	23	-21	7
Cc1ccc(/C=C/C(=O)Nc2cc(S(=O)(=O)N3CCOCC3)ccc2N2CCOCC2)cc1	-6	1	8	19	14	1	/
CC1=NOC(=O)/C1=C/c1ccc(-c2ccc(Cl)cc2)o1	-1	20*	4	/	5	64*	3
O=C(CC12CC3CC(CC(C3)C1)C2)NC(=S)NCc1ccccc1	0	-3	0	29	14	7	/
Cc1cc(C(=O)CSc2nc3ccccc3[nH]2)c(C)n1CC1CCCO1 (stereo unspecified)	25*	21*	-27	-43	-97	-5	13	OPRM1 ag=0;m5-HT2A ag conf=10
O=C(Nc1cccc(F)c1)c1ccc(-n2cncn2)c2ccoc12	-7	/	/	/	-1	0	/
O=C(Nc1ccc(NC(=O)c2ccc([N+](=O)[O-])cc2[N+](=O)[O-])cc1)c1ccco1	3	11*	-19	-20	-6	-11	11
N/C(Cc1ccc(Cl)c(Cl)c1)=N\OC(=O)c1ccc(Br)o1	-3	21*	-36	-2	-7	-8	18
CCCCN(C)CCNC(=O)CN1C(=O)CSc2ccc(S(=O)(=O)N3CCOCC3)cc21	5	-3	-5	4	-1	0	/
COc1cc2nc(CN3CCC(C(O)(c4ccccc4)c4ccccc4)CC3)[nH]c(=O)c2cc1OC	2	1	-6	21	35	10	/
O=C1NC[C@H](CCCCN2C[C@H](Cc3ccccc3)N(CC3CCCCC3)C(=O)C2=O)N(CCc2ccc(O)cc2)C1=O	3	/	/	/	-2	0	/
Cc1cc2cc(C)c3nnc(SCC(=O)Nc4ccc(S(=O)(=O)N5CCCCC5C)cc4)n3c2cc1C (stereo unspecified)	-2	-2	-7	10	-8	-2	/
CCCCC1=CC2=CC(=O)C(C)(OC(=O)CC)C(=O)C2=CN1C1CCCCC1 (stereo unspecified)	4	125*	-25	2	2	-6	54*
COC(=O)C1=C(Cn2cnc3ccccc32)NC(=O)NC1c1cc(C)ccc1C (stereo unspecified)	73*	76*	46*	14	-29	3	62*	APJ antag conf=29;m5-HT2A ag conf=46*
CC(=O)Nc1ccc(/C=C/C(=O)c2ccc3c(c2)OCCO3)cc1	4	0	13	11	10	8	/
Cc1ccc2nc(/C(C#N)=C\c3ccc([N+](=O)[O-])o3)[nH]c2c1	12	95*	-45	-21	37	-1	13
CC(C)CN(Cc1cc(=O)oc2cc(-c3ccccc3)c(O)cc12)CC(C)C	16*	19*	-33	-24	-40	-11	23	OPRM1 ag=2.3*;m5-HT2A ag conf=22*
Cc1cccc(NC(=S)NC(=O)/C=C/c2ccccc2)n1	-3	11*	-57	-8	-36	-5	28
CCN1C(c2ccccc2)=C(c2ccccc2)S/C1=C\C=C1/SC(=S)N(C)C1=O	6	115*	-90	-31	-14	0	292*
SMILES	m5-HT2A agonist	APJ ag	APJ antagonist	CCR6 antagonist	EBI2 antag	CXCR6 block	APJ ag conf	others
S=C(Nc1ccccc1Cl)NC1CCN(Cc2ccccc2)CC1	-5	-2	-2	14	-7	12	/
Cc1c(NS(=O)(=O)c2ccc(F)cc2)c(=O)n(-c2ccccc2)n1C	2	-3	-8	2	-2	3	/
Cc1cc(N=O)c(C)cc1O	-4	/	/	/	7	0	/
N/C(=N\OC(=O)c1cccnc1)c1ccccc1Cl	5	8.9*	-91	-37	-14	-15	22
COc1ccc(/C(N)=N/OC(=O)c2cccc([N+](=O)[O-])c2)cc1	-4	0	-47	-15	5	-17	/
CCOc1ccc(NC(=O)c2ccc(OC)cc2)cc1	-4	-3	9	-3	13	1	/
COC(=O)c1cnc(Oc2ccc(NC(=O)NC(=O)c3ccccc3Cl)cc2)cc1C(F)(F)F	1	20*	-15	7	-18	-7	17
Cc1nn(Cc2ccccc2)c(C)c1NC(=O)CSc1nc2sc3c(c2c(=O)n1C)CCC3	/	29*	-73	-102	/	/	40*
Cc1oc2c(CN(C)C)c(O)ccc2c(=O)c1-c1ccc2ccccc2n1	-5	-2	2	-14	-15	4	/
CCn1cnc2c1c(=O)n(Cc1cccc(Br)c1)c(=O)n2Cc1ccccc1	2	0	-4	18	15	2	/
CCCCCCCCCn1c2c(c(=N)c3c1CCC3)CCCC2	-2	10*	41*	16	-15	-15	7	APJ antag conf=38
C/C(=N\Nc1nc(C)cc(-c2ccccc2)n1)c1ccc(F)cc1	-3	-1	10	18	3	-8	/
Cc1ccc(Cn2nnc3c(=O)[nH]c(C4CCCN(S(=O)(=O)c5ccccc5)C4)nc32)cc1 (stereo unspecified)	-6	1	4	0	-5	1	/
